From ChEMBL document CHEMBL1629526, “4-[1-(Substituted aryl/alkyl carbonyl)-benzoimidazol-2-yl]-benzenesulfonic acids: synthesis, antimicrobial activity, QSAR studies, and antiviral evaluation” (Eur J Med Chem, 2010)
Converted amounts (≈) assume the structure as drawn.

Experiments:
Felid alphaherpesvirus 1 = test: Antiviral activity against Feline herpesvirus 1 infected in cat CRFK cells assessed as inhibition of virus induced cytopathicity after 2 to 4 days by MTS assay; type: functional, organism-based; settings: Felid alphaherpesvirus 1, CRFK
Bacillus subtilis = test: Antimicrobial activity against Bacillus subtilis after 24 hrs by tube dilution method; type: functional
Outline: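 Serial dilutions in double-strength nutrient broth (I.P.) with ciprofloxacin as reference, tube dilution, incubated 37 °C for 24 h. MIC is the lowest concentration that inhibited growth.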

[1] = system: Vesicular stomatitis virus; test: Antiviral activity against Vesicular stomatitis virus infected in human HeLa cells assessed as inhibition of virus induced cytopathicity by visual scoring of CPE; type: functional, organism-based
Human alphaherpesvirus 2 = test: Antiviral activity against Herpes simplex virus 2 G infected in HEL cells assessed as inhibition of virus induced cytopathicity after 2 to 4 days by MTS assay; type: functional, organism-based; settings: Human alphaherpesvirus 2, strain G
Coxsackievirus B4 [2] = test: Antiviral activity against coxsackievirus B4 infected in human HeLa cells assessed as inhibition of virus induced cytopathicity after 2 to 4 days by MTS assay; type: functional, organism-based; settings: Enterovirus B
MDCK = test: Cytotoxicity against MDCK cells assessed as cell viability by MTS assay; type: cell-based, Canis lupus familiaris; settings: dog, mdck
Outline: (§1)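 Uninfected cultures were run in parallel with the antiviral assays. Viability was read by colorimetric formazan MTS assay.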

[3] = Cytotoxicity against cat CRFK cells assessed as cell viability by MTS assay; type: cell-based, Felis catus; settings: crfk; outline: as §1
[4] = system: Respiratory syncytial virus; test: Antiviral activity against Respiratory syncytial virus infected in human HeLa cells assessed as inhibition of virus induced cytopathicity after 2 to 4 days by MTS assay; type: functional, organism-based
Influenza A virus [5] = test: Antiviral activity against Influenza A H1N1 virus subtype infected in MDCK cells assessed as inhibition of virus induced cytopathicity by visual scoring of CPE; type: functional, organism-based
[6] = system: Mammalian orthoreovirus 1; test: Antiviral activity against Reovirus 1 virus infected in african green monkey Vero cells assessed as inhibition of virus induced cytopathicity after 2 to 4 days by MTS assay; type: functional, organism-based; settings: Mammalian orthoreovirus 1, Vero
Escherichia coli = test: Antimicrobial activity against Escherichia coli after 24 hrs by tube dilution method; type: functional
Coxsackievirus B4 [7] = test: Antiviral activity against coxsackievirus B4 infected in human HeLa cells assessed as inhibition of virus induced cytopathicity by visual scoring of CPE; type: functional, organism-based; settings: Enterovirus B
Staphylococcus aureus = test: Antimicrobial activity against Staphylococcus aureus after 24 hrs by tube dilution method; type: functional
Human alphaherpesvirus 1 [8] = test: Antiviral activity against thymidine kinase deficient acyclovir-resistant Herpes simplex virus 1 KOS infected in HEL cells assessed as inhibition of virus induced cytopathicity after 2 to 4 days by MTS assay; type: functional, organism-based; settings: Human alphaherpesvirus 1, KOS
[9] = system: Respiratory syncytial virus; test: Antiviral activity against Respiratory syncytial virus infected in human HeLa cells assessed as inhibition of virus induced cytopathicity by visual scoring of CPE; type: functional, organism-based
Influenza A virus [10] = test: Antiviral activity against Influenza A H3N2 virus subtype infected in MDCK cells assessed as inhibition of virus induced cytopathicity after 2 to 4 days by MTS assay; type: functional, organism-based
Human respirovirus 3 = test: Antiviral activity against parainfluenza-3 virus infected in african green monkey Vero cells assessed as inhibition of virus induced cytopathicity after 2 to 4 days by MTS assay; type: functional, organism-based; settings: Human respirovirus 3, Vero
Aspergillus niger = test: Antimicrobial activity against Aspergillus niger after 7 days by tube dilution method; type: functional; settings: 168 h
Influenza B virus [11] = test: Antiviral activity against Influenza B virus infected in MDCK cells assessed as inhibition of virus induced cytopathicity by visual scoring of CPE; type: functional, organism-based
[12] = system: Vesicular stomatitis virus; test: Antiviral activity against Vesicular stomatitis virus infected in human HeLa cells assessed as inhibition of virus induced cytopathicity after 2 to 4 days by MTS assay; type: functional, organism-based
[13] = Cytotoxicity against MDCK cells assessed as altered cell morphology; type: cell-based, Canis lupus familiaris; settings: dog
Outline: (§2)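 Uninfected cell cultures run alongside the antiviral assays, exposed to serial compound dilutions and incubated at 37 °C for 2–4 days. Toxicity was scored microscopically and reported as the minimum cytotoxic concentration (MCC), the lowest concentration causing a detectable change in normal cell morphology.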

[14] = system: Vesicular stomatitis virus; test: Antiviral activity against Vesicular stomatitis virus infected in HEL cells assessed as inhibition of virus induced cytopathicity after 2 to 4 days by MTS assay; type: functional, organism-based
Punta Toro virus = test: Antiviral activity against Punta Toro virus infected in african green monkey Vero cells assessed as inhibition of virus induced cytopathicity after 2 to 4 days by MTS assay; type: functional, organism-based
Human alphaherpesvirus 1 [15] = test: Antiviral activity against Herpes simplex virus 1 KOS infected in HEL cells assessed as inhibition of virus induced cytopathicity after 2 to 4 days by MTS assay; type: functional, organism-based; settings: Human alphaherpesvirus 1, KOS
HeLa = test: Cytotoxicity against human HeLa cells assessed as cell viability by MTS assay; type: cell-based; settings: hela; outline: as §1
Influenza A virus [16] = test: Antiviral activity against Influenza A H3N2 virus subtype infected in MDCK cells assessed as inhibition of virus induced cytopathicity by visual scoring of CPE; type: functional, organism-based
Influenza B virus [17] = test: Antiviral activity against Influenza B virus infected in MDCK cells assessed as inhibition of virus induced cytopathicity after 2 to 4 days by MTS assay; type: functional, organism-based
Influenza A virus [18] = test: Antiviral activity against Influenza A H1N1 virus subtype infected in MDCK cells assessed as inhibition of virus induced cytopathicity after 2 to 4 days by MTS assay; type: functional, organism-based
Candida albicans = test: Antimicrobial activity against Candida albicans after 48 hrs by tube dilution method; type: functional
Sindbis virus = test: Antiviral activity against Sindbis virus infected in african green monkey Vero cells assessed as inhibition of virus induced cytopathicity after 2 to 4 days by MTS assay; type: functional, organism-based
[19] = Cytotoxicity against human HEL cells assessed as altered cell morphology; type: cell-based; outline: as §2
Feline coronavirus = test: Antiviral activity against Feline coronavirus infected in cat CRFK cells assessed as inhibition of virus induced cytopathicity after 2 to 4 days by MTS assay; type: functional, organism-based; settings: Alphacoronavirus 1, CRFK
[20] = Cytotoxicity against human HeLa cells assessed as altered cell morphology; type: cell-based; outline: as §2
Coxsackievirus B4 [21] = test: Antiviral activity against Coxsackie virus B4 infected in african green monkey Vero cells assessed as inhibition of virus induced cytopathicity after 2 to 4 days by MTS assay; type: functional, organism-based; settings: Enterovirus B
Vaccinia virus = test: Antiviral activity against Vaccinia virus infected in HEL cells assessed as inhibition of virus induced cytopathicity after 2 to 4 days by MTS assay; type: functional, organism-based; settings: Orthopoxvirus vaccinia
[22] = Cytotoxicity against african green monkey Vero cells assessed as altered cell morphology; type: cell-based; settings: chlorocebus sabaeus; outline: as §2

Structure (SMILES) | EC50 (Felid alphaherpesvirus 1) [µg/mL] | MBC (Bacillus subtilis) [µg/mL] | EC50 [1] [µg/mL] | EC50 (Human alphaherpesvirus 2) [µg/mL] | EC50 (Coxsackievirus B4 [2]) [µg/mL] | CC50 (MDCK) [µg/mL] | CC50 [3] [µg/mL] | EC50 [4] [µg/mL] | EC50 [6] [µg/mL] | MBC (Escherichia coli) [µg/mL] | EC50 (Coxsackievirus B4 [7]) [µg/mL] | MBC (Staphylococcus aureus) [µg/mL] | EC50 (Human alphaherpesvirus 1 [8]) [µg/mL] | EC50 [9] [µg/mL] | EC50 (Influenza A virus [10]) [µg/mL] | EC50 (Human respirovirus 3) [µg/mL] | MFC (Aspergillus niger) [µg/mL] | EC50 [12] [µg/mL] | MCC [13] [µg/mL] | EC50 [14] [µg/mL] | also measured
Nc1ccccc1C(=O)n1c(-c2ccc(S(=O)(=O)O)cc2)nc2ccccc21 | > 4 | > 50 | > 20 | > 100 | > 20 | 4.1 (≈ 10.4 µM) | 11 (≈ 28 µM) | > 20 | > 4 | 1.56 (≈ 3.97 µM) | > 20 | 50 (≈ 127 µM) | > 100 | > 20 | > 4 | > 4 | > 50 | > 20 | ≥ 4 | > 100 | EC50 (Influenza A virus [5]): > 4 µg/mL; EC50 (Influenza B virus [11]): > 4 µg/mL; EC50 (Punta Toro virus): > 4 µg/mL; EC50 (Human alphaherpesvirus 1 [15]): > 100 µg/mL; CC50 (HeLa): > 100 µg/mL; EC50 (Influenza A virus [16]): > 4 µg/mL; EC50 (Influenza B virus [17]): > 4 µg/mL; EC50 (Influenza A virus [18]): > 4 µg/mL; MFC (Candida albicans): 50 µg/mL (≈ 127 µM); EC50 (Sindbis virus): > 4 µg/mL; MCC [19]: > 100 µg/mL; EC50 (Feline coronavirus): > 4 µg/mL; MCC [20]: ≥ 20 µg/mL; EC50 (Coxsackievirus B4 [21]): > 4 µg/mL; EC50 (Vaccinia virus): > 100 µg/mL; MCC [22]: 20 µg/mL
C=CC(=O)n1c(-c2ccc(S(=O)(=O)O)cc2)nc2ccccc21 | > 20 | 12.5 (≈ 38.1 µM) | > 100 | > 20 | > 100 | 14.1 (≈ 42.9 µM) | > 82 | > 100 | > 100 | 1.56 (≈ 4.75 µM) | > 100 | 6.25 (≈ 19 µM) | > 20 | > 100 | > 0.8 | > 100 | > 50 | > 100 | ≥ 0.8 | > 20 | EC50 (Influenza A virus [5]): > 0.8 µg/mL; EC50 (Punta Toro virus): > 100 µg/mL; EC50 (Human alphaherpesvirus 1 [15]): > 20 µg/mL; CC50 (HeLa): > 100 µg/mL; EC50 (Influenza A virus [16]): > 0.8 µg/mL; EC50 (Influenza A virus [18]): > 0.8 µg/mL; MFC (Candida albicans): > 50 µg/mL; EC50 (Sindbis virus): > 100 µg/mL; MCC [19]: 100 µg/mL; EC50 (Feline coronavirus): > 20 µg/mL; MCC [20]: > 100 µg/mL; EC50 (Coxsackievirus B4 [21]): > 100 µg/mL; EC50 (Vaccinia virus): > 20 µg/mL; MCC [22]: > 100 µg/mL
O=C(c1ccccc1)n1c(-c2ccc(S(=O)(=O)O)cc2)nc2ccccc21 | > 100 | > 50 | > 100 | > 100 | > 100 | > 100 | > 100 | > 100 | > 100 | 1.56 (≈ 4.12 µM) | > 100 | 12.5 (≈ 33 µM) | > 100 | > 100 | > 100 | > 100 | > 50 | > 100 | > 100 | > 100 | EC50 (Influenza B virus [11]): > 100 µg/mL; EC50 (Punta Toro virus): > 100 µg/mL; EC50 (Human alphaherpesvirus 1 [15]): > 100 µg/mL; CC50 (HeLa): > 100 µg/mL; EC50 (Influenza A virus [16]): > 100 µg/mL; EC50 (Influenza B virus [17]): > 100 µg/mL; MFC (Candida albicans): 50 µg/mL (≈ 132 µM); EC50 (Sindbis virus): > 100 µg/mL; MCC [19]: > 100 µg/mL; EC50 (Feline coronavirus): > 100 µg/mL; MCC [20]: > 100 µg/mL; EC50 (Coxsackievirus B4 [21]): > 100 µg/mL; EC50 (Vaccinia virus): > 100 µg/mL; MCC [22]: > 100 µg/mL
